Screening results deposited in PubChem by several laboratories.
AHR act = activators of human aryl hydrocarbon receptor. P35869. AHR-responsive luciferase reporter cells, luminescence. activation, % at 5 µM. 320,000 tested, 2.5% active. AID 2796; in the data active = activation above about 47%
GAA850 FXN act = frataxin GAA850 promoter activation; activation, % at 6 µM; 360,000 tested, 0.56% active; HEK293 lucGAA850 FXN promoter luciferase reporter, 24 h; percent of 10 µM SAHA response;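 active = activation above the average of all compounds screened plus 3 SD, cutoff fixed separately per campaign, cut at about 7.5% in these data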
SENP1 inh = SENP1 (human) catalytic domain inhibition. Q9P0U3. recombinant SENP1 catalytic domain, CyPet-SUMO1-YPet FRET cleavage. inhibition, % at 10 µM. 360,000 tested, 0.21% active. AID 624204;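 active = inhibition at least 30% at 10 µM, raw YFP signal under a set limit, fluorescence ratio 0.5 to 1.5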
Target sequence (Q9P0U3 419-644 limits assumed): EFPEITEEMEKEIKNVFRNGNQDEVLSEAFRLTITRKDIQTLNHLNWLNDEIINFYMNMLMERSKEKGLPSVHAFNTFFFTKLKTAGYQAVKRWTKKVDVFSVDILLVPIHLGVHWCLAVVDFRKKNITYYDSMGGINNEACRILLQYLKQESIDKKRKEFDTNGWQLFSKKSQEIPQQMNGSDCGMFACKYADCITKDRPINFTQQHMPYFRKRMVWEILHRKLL
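Test system: recombinant human SENP1 catalytic domain, His6-tagged / Medium: pH 8 Tris buffer with EDTA, NaCl, BME, BSA, NP40, catalase / Also added: SUMO1 FRET substrate flanked by Cypet and Ypet, 25 nM / Times: 50 min reaction at room temperature / Signal: FRET, CFP and YFP emission / Control set: no-enzyme low control and enzyme-plus-DMSO high control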
HDAC3 inhib = blocks human histone deacetylase 3. recombinant HDAC3, fluorogenic peptide/trypsin coupled, fluorescence. inhibition, % at 8.3 µM. 320,000 tested, 0.15% active. AID 2718; in the data active = inhibition above about 26%, passing the limit was not always enough
CTSL1 counter = cathepsin L1 inhibition, PFM18AAP counter-screen. recombinant F. hepatica cathepsin L1, Z-Leu-Arg-MCA fluorescence. inhibition, % at 5.96 µM. 300,000 tested, 0.49% active;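 active = inhibition above the mean of all tested compounds plus 3 SD, set per screening campaign, cut at about 17% in these data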
PfM18AAP inh = blocks P. falciparum M18 aspartyl aminopeptidase; recombinant PfM18AAP, H-Glu-NHMec fluorogenic cleavage; inhibition, % at 7.35 µM; 290,000 tested, 1.2% active; AID 1822;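 active = inhibition above the campaign mean inhibition over all tested compounds plus 3 SD, cut at about 28% in these data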
Hits are given with their value; 0 = inactive; - = no result given. Shown are actives, neighbours in structure and some others; about 4.2% of the full set was active somewhere.

SMILES	AHR act	GAA850 FXN act	SENP1 inh	HDAC3 inhib	CTSL1 counter	PfM18AAP inh
CC(C)C(C(=O)NCc1ccccc1)N1CCN(C(=O)C2CCCO2)CC1 (stereo unspecified)	-	-	0	-	-	-
COc1cc2c(-c3ccccc3)c(C)oc2cc1/C=N/NC(N)=S	0	0	0	0	0	-
Cc1onc(-c2ccccc2Cl)c1C(=O)N1CCN(S(=O)(=O)c2ccc(F)c(F)c2)CC1	0	0	0	0	0	0
O=C(NNc1nc2cc3c(cc2s1)OCO3)c1cccc(F)c1	77	0	0	0	0	0
O=C(Oc1ccc2c(-c3ccccc3)cc(=O)oc2c1)c1cccs1	0	0	0	0	0	0
COc1ccc(-c2cnn3c4c(c(C)nc23)CCN4C2CCCC2)cc1OC	0	0	0	0	0	0
Cc1cnc(C(=O)Oc2ccc(-c3ccccc3)cc2)cn1	0	0	0	0	0	0
Cn1c(Cn2nnc3ccccc32)nnc1SCC(=O)N1c2ccccc2CCc2ccccc21	0	0	0	0	0	0
O=C(C1COc2ccccc2O1)N1CCCC1 (stereo unspecified)	0	0	0	0	0	0
COc1cc(N2CCCC2)c(OC)cc1/C=C(/C#N)c1cccc(F)c1	69	0	0	0	0	0
CCCCNC(=S)NNC(=O)c1sccc1C	0	0	0	0	0	0
Oc1oc(-c2ccco2)nc1C=Nc1cccc(Cl)c1	0	0	0	0	36.5	0
Cc1[nH]n(-c2ccccc2)c(=O)c1C(C[N+](=O)[O-])c1ccc(Br)cc1 (stereo unspecified)	0	0	0	0	0	30
O=C(N/N=C/c1ccccc1OC(=O)c1ccc2c(c1)OCO2)c1ccccc1	0	0	0	-	0	0
COc1ccc(-c2csc(NC(CO)c3nc4ccccc4n3CCOCCO)n2)cc1 (stereo unspecified)	0	0	0	0	0	-
Brc1ccc(C2=Nn3c(nnc3-c3n[nH]c4c3CCC4)SC2)cc1	78	0	0	0	0	0
CC(C)NC(=O)C1(C)CN(S(C)(=O)=O)CC(=O)N1C1CC1 (stereo unspecified)	-	-	0	-	-	-
O=C1NC[C@H](CCCCN2C[C@H](Cc3ccccc3)N(CC3CCCCC3)C(=O)C2=O)N(CC2CCCCC2)C1=O	-	-	0	-	-	-
CCn1nc(NC(=O)c2cccnc2)c2cc3ccccc3nc21	63.7	0	0	0	0	0
Cc1ccc(N2CCN(C(=S)c3ccc(-c4cccc([N+](=O)[O-])c4)o3)CC2)cc1	0	0	0	0	0	30.1
Cc1cccc(NC(=S)NNC(=O)c2ccc(O)cc2O)c1C	0	0	0	0	0	29
COc1ccccc1N/N=C/c1ccc2c(c1)OCO2	0	0	0	0	0	31
O=C1ON=C(c2ccc([N+](=O)[O-])cc2)/C1=C/c1ccccc1O	-	0	0	0	-	29
O=C1/C(=C\c2ccc3c(c2)OCO3)CCC/C1=C/c1ccc2c(c1)OCO2	48	0	0	0	0	0
O=C(Cc1ccccc1)NC(=S)Nc1cc(C(F)(F)F)ccc1Cl	0	0	0	0	0	0
SMILES	AHR act	GAA850 FXN act	SENP1 inh	HDAC3 inhib	CTSL1 counter	PfM18AAP inh
CCC1CCCN1Cn1cnc2c([nH]c3ccc(Cl)cc32)c1=O (stereo unspecified)	0	0	0	0	19	0
CCCCCN(C(=O)CCC(=O)OCc1cccc(C)c1)c1c(N)n(CCCC)c(=O)[nH]c1=O	0	0	0	0	0	-
Cc1ccc(-c2noc(CCCC(=O)NCC3CCCO3)n2)cc1 (stereo unspecified)	0	0	0	0	0	0
Cc1ccc2nc(N(CCN(C)C)C(=O)c3ccc4c(c3)OCCO4)sc2c1	0	0	0	0	0	0
O=S(=O)(NCc1ccccn1)c1ccccn1	0	0	0	0	0	0
CCOC(=O)N1CCN(CC(O)COc2ccccc2[N+](=O)[O-])CC1 (stereo unspecified)	0	0	0	0	0	0
Cc1cnc(NC(=O)CSc2nnc(COc3ccccc3)o2)s1	0	0	0	0	0	0
NC(=O)c1oc2ccccc2c1NC(=O)c1ccc([N+](=O)[O-])o1	0	0	0	0	26	0
COCCN1CN(S(=O)(=O)c2cccc(Cl)c2)c2nc3ccccc3nc21	0	0	0	0	0	0
O=C(Nc1ccccc1N1CCOCC1)c1cccc([N+](=O)[O-])c1	67	0	0	0	0	0
